Series [1] is described as follows: Antitumor activity against mouse EAC cells xenografted in BALB/C mouse assessed as reduction of tumor weight at 10 mg/kg, ip administered every 3 days measured on day 15 relative to control. Type of series: functional. Conditions: Ehrlich, route intraperitoneal. The method, boiled down: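 Ehrlich cells (2.5 × 10^6 in 60 µL) were injected into the right hind footpad of Balb/C mice (n = 8/group). Dosing was intraperitoneal every third day from day 3, with saline 0.9% vehicle. On day 15 both hind paws were removed and weighed. Relative tumor weight was (tumor paw − healthy paw weight)/body weight, reported as % inhibition versus vehicle ± SD.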

The next series deals with Mus musculus. Briefly: Acute toxicity in BALB/C mouse assessed as reduction of body weight at up to 10 mg/kg, ip after 15 days. Type of series: organism-based. The arrangement: dose 10 mg/kg, route intraperitoneal. The note with it: in vivo, 360 h. In a few lines:
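Body weight and toxicity signs were tracked in Balb/C mice (n = 8/group) carrying Ehrlich footpad tumors. Dosing was intraperitoneal every third day from day 3 after inoculation, four treatments in total, with saline 0.9% vehicle. Mice were weighed throughout until sacrifice on day 15.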

A short description of series [2]: Antitumor activity against mouse EAC cells xenografted in BALB/C mouse assessed as inhibition of tumor growth at 10 mg/kg, ip administered every 3 days measured on day 7 relative to control. It counts as functional. The note with it: Ehrlich, route intraperitoneal. In a few lines:
(§1)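 Ehrlich cells were kept as ascites by weekly peritoneal passage in mice. Balb/C mice (n = 8/group) received 2.5 × 10^6 cells in 60 µL into the right hind footpad. Dosing was intraperitoneal every third day from day 3, with saline 0.9% vehicle. Tumor volume was plethysmometer paw volume minus basal volume, read every third day to day 15, and reported as % inhibition versus vehicle ± SD.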

A short description of series [3]: Antitumor activity against mouse EAC cells xenografted in BALB/C mouse assessed as inhibition of tumor growth at 10 mg/kg, ip administered every 3 days measured on day 15 relative to control. Conditions: Ehrlich, route intraperitoneal. Type of series: functional. In a few lines:
as §1

This note sets out measurements from ChEMBL document CHEMBL1240522, “Effect of goniothalamin on the development of Ehrlich solid tumor in mice” (Bioorg Med Chem, 2010).

Broadly, the inhibition in vivo is the change of the read-out against control, counted positive when it falls. For `O=c1[nH]cc(F)c(=O)[nH]1` [FLUOROURACIL], the values for the inhibition in vivo at 10 mg/kg in series [1], in series [2] and in series [3] were 46.1%, 41.7% and 57.6%, respectively. Besides, in the series on Mus musculus, the Activity entry is recorded as “Non-toxic”.
